Reference: ChEMBL document CHEMBL1149790, “Synthesis of some novel thiourea derivatives obtained from 5-[(4-aminophenoxy)methyl]-4-alkyl/aryl-2,4-dihydro-3H-1,2,4-triazole-3-thiones and evaluation as antiviral/anti-HIV and anti-tuberculosis agents” (Eur J Med Chem, 2008)
≈ marks a conversion by molar mass, not a printed value. Calls of active or inactive are those of the source. The calls are words filed in the database; no cut-off is given here.

Key:
[1] = test system: Vesicular stomatitis virus; assay: Antiviral activity against in Vesicular stomatitis virus in human E6SM cells assessed as reduction of virus-induced cytopathogenicity; assay type: functional
Outline: (§1)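 Confluent cell monolayers (E6SM, HEL, HeLa or Vero, per line) inoculated with 100 CCID50 virus; 1 h adsorption, residual virus removed, then incubated with compound at 400, 200, 100 … µg/ml. Cytopathicity scored once complete in untreated virus controls; MIC = concentration inhibiting virus-induced cytopathicity.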

[2] = Cytotoxicity against human HEL cells assessed as reduction of cell growth; assay type: cell-based
Outline: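 HEL cells; CC50 = compound concentration reducing cell growth by 50%.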

Human alphaherpesvirus 3 [3] = assay: Antiviral activity against TK+ VZV OKA infected HEL cells assessed as reduction in virus plaque formation; assay type: functional, organism-based; details: Human alphaherpesvirus 3, OKA
[4] = test system: Vesicular stomatitis virus; assay: Antiviral activity against vesicular stomatitis virus in human HeLa cells assessed as inhibition of virus-induced cytopathogenicity; assay type: functional; outline: as §1
Human alphaherpesvirus 2 [5] = assay: Antiviral activity against HSV2 G in human HEL cells assessed as reduction of virus-induced cytopathogenicity; assay type: functional; details: Human alphaherpesvirus 2, G; outline: as §1
Human alphaherpesvirus 3 [6] = assay: Antiviral activity against TK- VZV 07/1 infected HEL cells assessed as reduction in virus plaque formation; assay type: functional, organism-based; details: Human alphaherpesvirus 3, 07/1, HEL
Human alphaherpesvirus 1 [7] = assay: Antiviral activity against thymidine kinase deficient and acyclovir resistant HSV1 KOS in human HEL cells assessed as reduction of virus-induced cytopathogenicity; assay type: functional; details: Human alphaherpesvirus 1, KOS; outline: as §1
[8] = Cytotoxicity against human HEL cells assessed as alteration of cell morphology; assay type: cell-based
Outline: (§2)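 Uninfected cell cultures exposed to test compounds alongside antiviral assays; minimum cytotoxic concentration (MCC) = concentration causing a microscopically detectable alteration of cell morphology.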

[9] = test system: Mycobacterium tuberculosis; assay: Antitubercular activity against Mycobacterium tuberculosis H37Rv at 6.25 ug/ml by MABA assay; assay type: functional
Coxsackievirus B4 [10] = assay: Antiviral activity against Coxsackie virus B4 in african green monkey Vero cells assessed as reduction of virus-induced cytopathogenicity; assay type: functional; details: Enterovirus B; outline: as §1
Vero = assay: Cytotoxicity against african green monkey Vero cells; assay type: cell-based; details: chlorocebus sabaeus; outline: as §2
Human betaherpesvirus 5 [11] = assay: Antiviral activity against human cytomegalovirus Davis infected HEL cells assessed as reduction in virus plaque formation; assay type: functional, organism-based; details: Human betaherpesvirus 5, Davis
Sindbis virus = assay: Antiviral activity against Sindbis virus in african green monkey Vero cells assessed as reduction of virus-induced cytopathogenicity; assay type: functional; outline: as §1
Coxsackievirus B4 [12] = assay: Antiviral activity against Coxsackie virus B4 in human HeLa cells assessed as inhibition of virus-induced cytopathogenicity; assay type: functional; details: Enterovirus B; outline: as §1
Punta Toro virus = assay: Antiviral activity against Punta Toro virus in african green monkey Vero cells assessed as reduction of virus-induced cytopathogenicity; assay type: functional; outline: as §1
Human respirovirus 3 = assay: Antiviral activity against Parainfluenza 3 virus in african green monkey Vero cells assessed as reduction of virus-induced cytopathogenicity; assay type: functional; outline: as §1
[13] = test system: Human immunodeficiency virus 2; assay: Antiviral activity against HIV2 ROD in human MT4 cells assessed as protection against virus-induced cytopathogenicity by MTT assay; assay type: functional, organism-based; design: Activity: concentration or dose not given beside the values; details: for IC50: Human immunodeficiency virus 2, ROD, MT4
Outline: (§3)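 MT-4 cells at 6 × 10⁵ cells/ml infected with HIV-1 IIIB or HIV-2 ROD at 100–300 CCID50; compounds in serial five-fold dilutions, triplicate mock- and virus-infected wells. MTT viability read at 540 and 690 nm after 5 days, median OD of three wells; EC50 = 50% protection from viral cytopathic effect.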

Human alphaherpesvirus 1 [14] = assay: Antiviral activity against HSV1 KOS in human E6SM cells assessed as reduction of virus-induced cytopathogenicity; assay type: functional; details: Human alphaherpesvirus 1, KOS; outline: as §1
[15] = Cytotoxicity against human E6SM cells; assay type: cell-based; details: E6SM cells; outline: as §2
[16] = Cytotoxicity against human HeLa cells; assay type: cell-based; outline: as §2
Human alphaherpesvirus 1 [17] = assay: Antiviral activity against HSV1 KOS in human HEL cells assessed as reduction of virus-induced cytopathogenicity; assay type: functional; details: Human alphaherpesvirus 1, KOS; outline: as §1
Human alphaherpesvirus 1 [18] = assay: Antiviral activity against thymidine kinase deficient and acyclovir resistant HSV1 KOS in human E6SM cells assessed as reduction of virus-induced cytopathogenicity; assay type: functional; details: Human alphaherpesvirus 1, KOS; outline: as §1
[19] = test system: Respiratory syncytial virus; assay: Antiviral activity against respiratory syncytial virus in human HeLa cells assessed as inhibition of virus-induced cytopathogenicity; assay type: functional; outline: as §1
Human alphaherpesvirus 2 [20] = assay: Antiviral activity against HSV2 G in human E6SM cells assessed as reduction of virus-induced cytopathogenicity; assay type: functional; details: Human alphaherpesvirus 2, G; outline: as §1
[21] = test system: Human immunodeficiency virus 1; assay: Antiviral activity against HIV1 3B in human MT4 cells assessed as protection against virus-induced cytopathogenicity by MTT assay; assay type: functional, organism-based; design: Activity: concentration or dose not given beside the values; details: for IC50: Human immunodeficiency virus 1, 3B, MT4; outline: as §3
[22] = test system: Mammalian orthoreovirus 1; assay: Antiviral activity against Reo virus 1 in african green monkey Vero cells assessed as reduction of virus-induced cytopathogenicity; assay type: functional; outline: as §1
[23] = Cytotoxicity against human MT4 cells by MTT assay; assay type: cell-based
Outline: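 Mock-infected MT-4 cells (6 × 10⁵ cells/ml) with serial five-fold compound dilutions in triplicate; MTT reduction read at 540 and 690 nm after 5 days, median OD of three wells; CC50 = concentration reducing OD540 of mock-infected control by 50%.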

[24] = test system: Vesicular stomatitis virus; assay: Antiviral activity against in Vesicular stomatitis virus in human HEL cells assessed as reduction of virus-induced cytopathogenicity; assay type: functional; outline: as §1
Human betaherpesvirus 5 [25] = assay: Antiviral activity against human cytomegalovirus AD169 infected HEL cells assessed as reduction in virus plaque formation; assay type: functional, organism-based; details: Human betaherpesvirus 5, AD169, HEL

Row | SMILES | MIC [1] [µg/mL] | CC50 [2] [µg/mL] | EC50 (Human alphaherpesvirus 3 [3]) [µg/mL] | MIC [4] [µg/mL] | MIC (Human alphaherpesvirus 2 [5]) [µg/mL] | EC50 (Human alphaherpesvirus 3 [6]) [µg/mL] | MIC (Human alphaherpesvirus 1 [7]) [µg/mL] | MCC [8] [µg/mL] | MIC (Coxsackievirus B4 [10]) [µg/mL] | Activity (Vero) [µg/mL] | EC50 (Human betaherpesvirus 5 [11]) [µg/mL] | MIC (Sindbis virus) [µg/mL] | MIC (Coxsackievirus B4 [12]) [µg/mL] | MIC (Punta Toro virus) [µg/mL] | MIC (Human respirovirus 3) [µg/mL] | Activity [13] [%] | IC50 [13] [µg/mL] | MIC (Human alphaherpesvirus 1 [14]) [µg/mL] | MCC [15] [µg/mL] | MCC [16] [µg/mL] | also measured
1 | Cn1c(COc2ccc(NC(=S)Nc3ccccc3)cc2)n[nH]c1=S | > 80 | > 50 | 33 (≈ 88.8 µM) | > 400 | > 80 | 38 (≈ 102 µM) | > 80 | 400 | > 80 | 400 | 49 (≈ 132 µM) | > 80 | > 400 | > 80 | > 80 | 6.5 | > 87.8 | > 80 | 400 | > 400 | inhibition at 6.25 µg/mL [9]: 70%; MIC (Human alphaherpesvirus 1 [17]): > 80 µg/mL; MIC (Human alphaherpesvirus 1 [18]): > 80 µg/mL; MIC [19]: > 400 µg/mL; MIC (Human alphaherpesvirus 2 [20]): > 80 µg/mL; Activity [21]: 3.5%; IC50 [21]: > 98.9 µg/mL; MIC [22]: > 80 µg/mL; CC50 [23]: ≥ 87.8 µg/mL; MIC [24]: > 80 µg/mL; EC50 (Human betaherpesvirus 5 [25]): 66 µg/mL (≈ 178 µM)
2 | CCNC(=S)Nc1ccc(OCc2n[nH]c(=S)n2CC)cc1 | > 400 | > 50 | 64 (≈ 190 µM) | > 80 | 240 (≈ 711 µM) | 58 (≈ 172 µM) | 240 (≈ 711 µM) | > 400 | 48 (≈ 142 µM) | 400 | 55 (≈ 163 µM) | > 80 | > 80 | > 80 | > 80 | 8 | > 91.1 | > 400 | > 400 | 400 | Activity [9]: inactive; MIC (Human alphaherpesvirus 1 [17]): > 400 µg/mL; MIC (Human alphaherpesvirus 1 [18]): 240 µg/mL (≈ 711 µM); MIC [19]: > 80 µg/mL; MIC (Human alphaherpesvirus 2 [20]): 240 µg/mL (≈ 711 µM); Activity [21]: 9.5%; IC50 [21]: > 88.3 µg/mL; MIC [22]: > 80 µg/mL; CC50 [23]: 94.2 µg/mL (≈ 279 µM); MIC [24]: > 400 µg/mL; EC50 (Human betaherpesvirus 5 [25]): 49 µg/mL (≈ 145 µM)
3 | Nc1ccc(OCc2n[nH]c(=S)n2-c2ccccc2)cc1 | > 400 | > 50 | > 100 | > 400 | 240 (≈ 804 µM) | > 100 | > 400 | > 400 | 48 (≈ 161 µM) | 400 | > 100 | > 80 | > 400 | > 80 | > 80 | 2.5 | > 125 | > 400 | > 400 | > 400 | Activity [9]: inactive; MIC (Human alphaherpesvirus 1 [17]): > 400 µg/mL; MIC (Human alphaherpesvirus 1 [18]): > 400 µg/mL; MIC [19]: > 400 µg/mL; MIC (Human alphaherpesvirus 2 [20]): 240 µg/mL (≈ 804 µM); Activity [21]: 2%; IC50 [21]: > 125 µg/mL; MIC [22]: > 80 µg/mL; CC50 [23]: > 125 µg/mL; MIC [24]: > 400 µg/mL; EC50 (Human betaherpesvirus 5 [25]): > 100 µg/mL
4 | CCn1c(COc2ccc(NC(=S)NC)cc2)n[nH]c1=S | > 400 | > 50 | > 100 | > 80 | > 400 | 88 (≈ 272 µM) | > 400 | > 400 | > 80 | 400 | > 100 | > 80 | > 80 | > 80 | > 80 | 2 | > 77.9 | > 400 | > 400 | 400 | Activity [9]: inactive; MIC (Human alphaherpesvirus 1 [17]): > 400 µg/mL; MIC (Human alphaherpesvirus 1 [18]): > 400 µg/mL; MIC [19]: > 80 µg/mL; MIC (Human alphaherpesvirus 2 [20]): > 400 µg/mL; Activity [21]: 1.5%; IC50 [21]: > 68.1 µg/mL; MIC [22]: > 80 µg/mL; CC50 [23]: 76.8 µg/mL (≈ 237 µM); MIC [24]: > 400 µg/mL; EC50 (Human betaherpesvirus 5 [25]): 63 µg/mL (≈ 195 µM)
5 | CNC(=S)Nc1ccc(OCc2n[nH]c(=S)n2C)cc1 | > 400 | > 50 | > 100 | > 400 | 240 (≈ 776 µM) | > 100 | > 400 | > 400 | > 80 | 400 | > 100 | > 80 | > 400 | > 80 | > 80 | 1 | > 125 | > 400 | > 400 | > 400 | Activity [9]: inactive; MIC (Human alphaherpesvirus 1 [17]): > 400 µg/mL; MIC (Human alphaherpesvirus 1 [18]): > 400 µg/mL; MIC [19]: > 400 µg/mL; MIC (Human alphaherpesvirus 2 [20]): 240 µg/mL (≈ 776 µM); Activity [21]: 1%; IC50 [21]: > 112 µg/mL; MIC [22]: > 80 µg/mL; CC50 [23]: ≥ 112 µg/mL; MIC [24]: > 400 µg/mL; EC50 (Human betaherpesvirus 5 [25]): > 100 µg/mL
